ChEMBL document CHEMBL4689842, “EUbOPEN Chemogenomics Library wave 1” (2021)

Tested on: HEK-293T
Experiment: Multiplex assay against HEK293T;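 for Population Tubulin-Different-Phenotype (%): share of the cells with healthy nuclei that show this phenotype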
Format: toxicity, cell-based
Conditions: human
In short: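 At seeding, live cells were stained with Hoechst33342, BioTracker Green Microtubule Cytoskeleton Dye, MitoTracker Red and Annexin V Alexa Fluor 680. After compound addition they were imaged on a CQ1 microscope at 37°C and 5% CO2, and CellPathfinder machine-learning gating sorted them into Hoechst high-intensity objects or normal cells, with normal cells further split into healthy, pyknosed or fragmented nuclei and pyknosed cells into mitotic or apoptotic. Tubulin, mitochondrial-mass and membrane-permeability phenotypes are given as per cents of cells with healthy nuclei.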

[1] = 12 h, 1 µM, compound concentration 1 uM, replicate 1
[2] = 12 h, 1 µM, compound concentration 1 uM, replicate 2
[3] = 12 h, 10 µM, compound concentration 10 uM, replicate 1
[4] = 12 h, 10 µM, compound concentration 10 uM, replicate 2
[5] = 24 h, 1 µM, compound concentration 1 uM, replicate 1
[6] = 24 h, 1 µM, compound concentration 1 uM, replicate 2
[7] = 24 h, 10 µM, compound concentration 10 uM, replicate 1
[8] = 24 h, 10 µM, compound concentration 10 uM, replicate 2
[9] = 48 h, 1 µM, compound concentration 1 uM, replicate 1
[10] = 48 h, 1 µM, compound concentration 1 uM, replicate 2
[11] = 48 h, 10 µM, compound concentration 10 uM, replicate 1
[12] = 48 h, 10 µM, compound concentration 10 uM, replicate 2

CC(C)c1noc(N2CCC(COc3ccc(-c4ccc(S(C)(=O)=O)cc4)nc3)CC2)n1 [GSK-1292263] was tested, and the “Population Apoptotic (%)” value [1] was 36%, the “Population Fragmented Nuclei (%)” value [1] was 14% and the “Population Healthy Nuclei (%)” value [1] was 31%. The “Population Hoechst High Intensity Objects (%)” value [1] was 14%, the “Population Membrane Permeable-Phenotype (%)” value [1] was 8% and the “Population Mitochondria Different-Phenotype (%)” value [1] was 65%. The “Population Mitotic Cells (%)” value [1] was 63%, the “Population Normal (%)” value [1] was 85% and the “Population Pyknosed Nuclei (%)” value [1] was 54%. For the same molecule, the “Population Tubulin-Different-Phenotype (%)” value [1] was 34%, the “Total Cell Count” value [1] was 304 and the “Population Apoptotic (%)” value [2] was 12%. The “Population Fragmented Nuclei (%)” value [2] was 2%, the “Population Healthy Nuclei (%)” value [2] was 50% and the “Population Hoechst High Intensity Objects (%)” value [2] was 1%. The “Population Membrane Permeable-Phenotype (%)” value [2] was 7%, the “Population Mitochondria Different-Phenotype (%)” value [2] was 15% and the “Population Mitotic Cells (%)” value [2] was 87%. The “Population Normal (%)” value [2] was 98%, the “Population Pyknosed Nuclei (%)” value [2] was 46% and the “Population Tubulin-Different-Phenotype (%)” value [2] was 16%. The “Total Cell Count” value [2] was 228, the “Population Apoptotic (%)” value [3] was 50% and the “Population Fragmented Nuclei (%)” value [3] was 14%. The “Population Healthy Nuclei (%)” value [3] was 11%, the “Population Hoechst High Intensity Objects (%)” value [3] was 18% and the “Population Membrane Permeable-Phenotype (%)” value [3] was 16%. The “Population Mitochondria Different-Phenotype (%)” value [3] was 68%, the “Population Mitotic Cells (%)” value [3] was 50% and the “Population Normal (%)” value [3] was 81%. For the same molecule, the “Population Pyknosed Nuclei (%)” value [3] was 74%, the “Population Tubulin-Different-Phenotype (%)” value [3] was 72% and the “Total Cell Count” value [3] was 276. The “Population Apoptotic (%)” value [4] was 13%, the “Population Fragmented Nuclei (%)” value [4] was 7% and the “Population Healthy Nuclei (%)” value [4] was 20%. For the same molecule, the “Population Hoechst High Intensity Objects (%)” value [4] was 12%, the “Population Membrane Permeable-Phenotype (%)” value [4] was 8% and the “Population Mitochondria Different-Phenotype (%)” value [4] was 26%. The “Population Mitotic Cells (%)” value [4] was 86%, the “Population Normal (%)” value [4] was 87% and the “Population Pyknosed Nuclei (%)” value [4] was 72%. For the same molecule, the “Population Tubulin-Different-Phenotype (%)” value [4] was 26%, the “Total Cell Count” value [4] was 131 and the “Population Apoptotic (%)” value [5] was 39%. For the same molecule, the “Population Fragmented Nuclei (%)” value [5] was 15%, the “Population Healthy Nuclei (%)” value [5] was 32% and the “Population Hoechst High Intensity Objects (%)” value [5] was 19%. The “Population Membrane Permeable-Phenotype (%)” value [5] was 2%, the “Population Mitochondria Different-Phenotype (%)” value [5] was 57% and the “Population Mitotic Cells (%)” value [5] was 60%. For the same molecule, the “Population Normal (%)” value [5] was 80%, the “Population Pyknosed Nuclei (%)” value [5] was 51% and the “Population Tubulin-Different-Phenotype (%)” value [5] was 37%. The “Total Cell Count” value [5] was 316, the “Population Apoptotic (%)” value [6] was 15% and the “Population Fragmented Nuclei (%)” value [6] was 6%. The “Population Healthy Nuclei (%)” value [6] was 62%, the “Population Hoechst High Intensity Objects (%)” value [6] was 3% and the “Population Membrane Permeable-Phenotype (%)” value [6] was 8%. For the same molecule, the “Population Mitochondria Different-Phenotype (%)” value [6] was 14%, the “Population Mitotic Cells (%)” value [6] was 84% and the “Population Normal (%)” value [6] was 96%. For the same molecule, the “Population Pyknosed Nuclei (%)” value [6] was 31%, the “Population Tubulin-Different-Phenotype (%)” value [6] was 31% and the “Total Cell Count” value [6] was 270. The “Population Apoptotic (%)” value [7] was 58%, the “Population Fragmented Nuclei (%)” value [7] was 15% and the “Population Healthy Nuclei (%)” value [7] was 12%. For the same molecule, the “Population Hoechst High Intensity Objects (%)” value [7] was 23%, the “Population Membrane Permeable-Phenotype (%)” value [7] was 7% and the “Population Mitochondria Different-Phenotype (%)” value [7] was 78%. The “Population Mitotic Cells (%)” value [7] was 41%, the “Population Normal (%)” value [7] was 76% and the “Population Pyknosed Nuclei (%)” value [7] was 72%. For the same molecule, the “Population Tubulin-Different-Phenotype (%)” value [7] was 75%, the “Total Cell Count” value [7] was 298 and the “Population Apoptotic (%)” value [8] was 14%. For the same molecule, the “Population Fragmented Nuclei (%)” value [8] was 7%, the “Population Healthy Nuclei (%)” value [8] was 38% and the “Population Hoechst High Intensity Objects (%)” value [8] was 9%. For the same molecule, the “Population Membrane Permeable-Phenotype (%)” value [8] was 4%, the “Population Mitochondria Different-Phenotype (%)” value [8] was 32% and the “Population Mitotic Cells (%)” value [8] was 85%. For the same molecule, the “Population Normal (%)” value [8] was 90%, the “Population Pyknosed Nuclei (%)” value [8] was 53% and the “Population Tubulin-Different-Phenotype (%)” value [8] was 55%. The “Total Cell Count” value [8] was 139, the “Population Apoptotic (%)” value [9] was 37% and the “Population Fragmented Nuclei (%)” value [9] was 16%. For the same molecule, the “Population Healthy Nuclei (%)” value [9] was 41%, the “Population Hoechst High Intensity Objects (%)” value [9] was 14% and the “Population Membrane Permeable-Phenotype (%)” value [9] was 4%. The “Population Mitochondria Different-Phenotype (%)” value [9] was 32%, the “Population Mitotic Cells (%)” value [9] was 62% and the “Population Normal (%)” value [9] was 85%. For the same molecule, the “Population Pyknosed Nuclei (%)” value [9] was 42%, the “Population Tubulin-Different-Phenotype (%)” value [9] was 35% and the “Total Cell Count” value [9] was 377. For the same molecule, the “Population Apoptotic (%)” value [10] was 14%, the “Population Fragmented Nuclei (%)” value [10] was 4% and the “Population Healthy Nuclei (%)” value [10] was 80%. For the same molecule, the “Population Hoechst High Intensity Objects (%)” value [10] was 4%, the “Population Membrane Permeable-Phenotype (%)” value [10] was 8% and the “Population Mitochondria Different-Phenotype (%)” value [10] was 3%. For the same molecule, the “Population Mitotic Cells (%)” value [10] was 85%, the “Population Normal (%)” value [10] was 95% and the “Population Pyknosed Nuclei (%)” value [10] was 14%. For the same molecule, the “Population Tubulin-Different-Phenotype (%)” value [10] was 22%, the “Total Cell Count” value [10] was 482 and the “Population Apoptotic (%)” value [11] was 63%. For the same molecule, the “Population Fragmented Nuclei (%)” value [11] was 24%, the “Population Healthy Nuclei (%)” value [11] was 10% and the “Population Hoechst High Intensity Objects (%)” value [11] was 25%. For the same molecule, the “Population Membrane Permeable-Phenotype (%)” value [11] was 8%, the “Population Mitochondria Different-Phenotype (%)” value [11] was 37% and the “Population Mitotic Cells (%)” value [11] was 36%. For the same molecule, the “Population Normal (%)” value [11] was 74%, the “Population Pyknosed Nuclei (%)” value [11] was 64% and the “Population Tubulin-Different-Phenotype (%)” value [11] was 58%. For the same molecule, the “Total Cell Count” value [11] was 296, the “Population Apoptotic (%)” value [12] was 14% and the “Population Fragmented Nuclei (%)” value [12] was 8%. For the same molecule, the “Population Healthy Nuclei (%)” value [12] was 62%, the “Population Hoechst High Intensity Objects (%)” value [12] was 3% and the “Population Membrane Permeable-Phenotype (%)” value [12] was 12%. For the same molecule, the “Population Mitochondria Different-Phenotype (%)” value [12] was 12%, the “Population Mitotic Cells (%)” value [12] was 85% and the “Population Normal (%)” value [12] was 96%. The “Population Pyknosed Nuclei (%)” value [12] was 28%, the “Population Tubulin-Different-Phenotype (%)” value [12] was 54% and the “Total Cell Count” value [12] was 176.
